Assay results as given in ChEMBL document CHEMBL3792308, “Synthesis and Evaluation of 2,6-Modified Purine 2'-C-Methyl Ribonucleosides as Inhibitors of HCV Replication” (ACS Med Chem Lett, 2016).

Legend:
[1] = Cytotoxicity against human CEM cells after 6 days by trypan blue exclusion assay; format: cell-based; conditions: CEM (CCRF-CEM) cells
[2] = Cytotoxicity against African green monkey Vero cells after 3 days by hemocytometry; format: cell-based; conditions: chlorocebus sabaeus
[3] = Cytotoxicity against human HuH7 cells infected with HCV assessed as reduction in cellular rRNA level after 96 hrs by qRT-PCR analysis; format: cell-based, Huh-7
Procedure, shortened: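 Huh7 toxicity was read in the same wells as the replicon assay, by extracting and amplifying cellular rRNA alongside HCV RNA.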

Hepatitis C virus = assay: Antiviral activity against HCV infected in HuH7 Clone B cells assessed as inhibition of viral replication after 5 days by RT-PCR method; format: functional, organism-based, Hepacivirus hominis; conditions: 120 h
Procedure, shortened: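 Huh7 cells carrying a subgenomic HCV replicon; HCV RNA extracted and amplified to measure replication inhibition. Tested up to 10 μM, and EC50 and EC90 are reported.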

[4] = Cytotoxicity against human PBMC after 6 days by trypan blue exclusion assay; format: cell-based; conditions: PBMC (peripheral blood mononuclear cells)

Row | EC50 (Hepatitis C virus) [µM] | EC90 (Hepatitis C virus) [µM] | SMILES | CC50 at 144 h [1] [µM] | CC50 at 72 h [2] [µM] | CC50 at 96 h [3] [µM] | CC50 at 144 h [4] [µM]
1 | > 10 | > 10 | COc1nc(OC)c2ncn([C@@H]3O[C@H](CO)[C@@H](O)[C@@]3(C)O)c2n1 | > 100 | > 100 | > 10 | > 100
2 | 2.4 | 7.7 | CCOC(=O)[C@H](C)NP(=O)(OC[C@H]1O[C@@H](n2cnc3c(N=[N+]=[N-])nc(N)nc32)[C@](C)(O)[C@@H]1O)Oc1ccccc1 (stereo not given in full) | > 100 | > 100 | > 10 | > 100
3 | 2.4 | 8 | C[C@@]1(O)[C@H](O)[C@@H](CO)O[C@H]1n1cnc2c(ONC(=O)OCc3ccccc3)nc(N)nc21 | > 100 | > 100 | > 10 | > 100
4 | > 10 | > 10 | C=C(OCC)c1nc(N)nc2c1ncn2[C@@H]1O[C@H](COP(=O)(N[C@@H](C)C(=O)OCC)Oc2ccccc2)[C@@H](O)[C@@]1(C)O (stereo not given in full) | > 100 | > 100 | > 10 | > 100
5 | > 10 | > 10 | COc1nc(N)c2ncn([C@@H]3O[C@H](CO)[C@@H](O)[C@@]3(C)O)c2n1 | > 100 | > 100 | > 10 | > 100
6 | 4.8 | 10 | CCOC(=O)[C@H](C)NP(=O)(OC[C@H]1O[C@@H](n2cnc3c(N)nc(ONC(=O)OCc4ccccc4)nc32)[C@](C)(O)[C@@H]1O)Oc1ccccc1 (stereo not given in full) | > 100 | > 100 | > 33 | > 100
7 | 1.7 | 5.3 | CCOC(=O)[C@H](C)NP(=O)(OC[C@H]1O[C@@H](n2cnc3c(N)nc(Cl)nc32)[C@](C)(O)[C@@H]1O)Oc1ccccc1 (stereo not given in full) | > 100 | > 100 | > 10 | > 100
8 | > 10 | > 10 | C[C@@]1(O)[C@H](O)[C@@H](CO)O[C@H]1n1cnc2c(N)nc(O)nc21 | > 100 | > 100 | > 10 | > 100
9 | > 10 | > 10 | COc1nc(ONC(=O)OCc2ccccc2)nc2c1ncn2[C@@H]1O[C@H](CO)[C@@H](O)[C@@]1(C)O | > 100 | > 100 | > 10 | > 100
10 | 0.3 | 0.9 | CC(C)(CO)C(=O)SCCOP(=O)(NCc1ccccc1)OC[C@H]1O[C@@H](n2cnc3c(=O)[nH]c(N)nc32)[C@](C)(O)[C@@H]1O (stereo not given in full) | > 100 | > 100 | > 100 | > 100
11 | > 10 | > 10 | CONc1nc(N)nc2c1ncn2[C@@H]1O[C@H](CO)[C@@H](O)[C@@]1(C)O | > 100 | > 100 | > 10 | > 100
12 | > 10 | > 10 | COc1nc(O)nc2c1ncn2[C@@H]1O[C@H](CO)[C@@H](O)[C@@]1(C)O | > 100 | > 100 | > 10 | > 100
13 | > 10 | > 10 | C[C@@]1(O)[C@H](O)[C@@H](CO)O[C@H]1n1cnc2c(N)nc(N=[N+]=[N-])nc21 | > 100 | > 100 | > 10 | > 100
14 | > 10 | > 10 | COc1nc(Cl)nc2c1ncn2[C@@H]1O[C@H](CO)[C@@H](O)[C@@]1(C)O | > 100 | > 100 | > 10 | > 100
15 | > 10 | > 10 | CCOC(=O)[C@H](C)NP(=O)(OC[C@H]1O[C@@H](n2cnc3c(P(=O)(OCC)OCC)nc(N)nc32)[C@](C)(O)[C@@H]1O)Oc1ccccc1 (stereo not given in full) | > 100 | > 100 | > 10 | > 100
